Values after ≈ are worked out from the molar mass of the structure shown.
Legend:
Plasmodium falciparum [1] = test: In vitro antimalarial activity against mefloquine-resistant Plasmodium falciparum D6 (Sierra Leone); assay type: functional, organism-based
Outline: (§1)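 Semiautomated microdilution over a 64-fold dilution range, with DMSO stock diluted in medium with 10% plasma. Parasites at 0.5% parasitemia and 1.5% hematocrit, 37°C under 5% O2/5% CO2/90% N2 for 24 h. Tritiated hypoxanthine added for a further 18–20 h and incorporation read by scintillation. IC50 from nonlinear regression of concentration–response curves.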

Plasmodium falciparum [2] = test: In vitro antimalarial activity against chloroquine-resistant Plasmodium falciparum W2 (Indochina); assay type: functional, organism-based; outline: as §1
Plasmodium berghei [3] = test: Antimalarial activity against Plasmodium berghei infected mice (Mus musculus) at 40 mg/kg dose; n=5; assay type: functional
Outline: (§2)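 Mice infected intraperitoneally on day 0 with 5.98×10^5 P. berghei-parasitized cells. A single subcutaneous dose in peanut oil was given on day 3, at 640, 320, 160, 80, 40 or 20 mg/kg. Blood films were taken on day 6, then every 7 days to day 60. Mice surviving 60 days counted as cured. Activity meant survival over twice that of infected untreated controls.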

Plasmodium berghei [4] = test: Antimalarial activity against Plasmodium berghei infected mice (Mus musculus) at 640 mg/kg dose; n=5; assay type: functional; outline: as §2
Plasmodium berghei [5] = test: Antimalarial activity against Plasmodium berghei infected mice (Mus musculus) at 80 mg/kg dose;n=5; assay type: functional; outline: as §2
Plasmodium berghei [6] = test: Antimalarial activity against Plasmodium berghei infected mice (Mus musculus) at 20 mg/kg dose; n=5; assay type: functional; outline: as §2
Plasmodium berghei [7] = test: Antimalarial activity against Plasmodium berghei infected mice (Mus musculus) at 320 mg/kg dose; active in 2 of 5; assay type: functional; outline: as §2
Plasmodium berghei [8] = test: Antimalarial activity against Plasmodium berghei infected mice (Mus musculus) at 160 mg/kg dose; active in 2 of 5; assay type: functional; outline: as §2
Plasmodium berghei [9] = test: Antimalarial activity against Plasmodium berghei infected mice (Mus musculus) at 320 mg/kg dose; n=5; assay type: functional; outline: as §2
Plasmodium berghei [10] = test: Antimalarial activity against Plasmodium berghei infected mice (Mus musculus) at 160 mg/kg dose; n=5; assay type: functional; outline: as §2

Row | SMILES | IC50 (Plasmodium falciparum [1]) [ng/mL] | IC50 (Plasmodium falciparum [2]) [ng/mL] | No. of mice cured (Plasmodium berghei [3]) | No. of mice cured (Plasmodium berghei [4]) | No. of mice cured (Plasmodium berghei [5]) | No. of mice cured (Plasmodium berghei [6]) | No. of mice cured (Plasmodium berghei [7]) | No. of mice cured (Plasmodium berghei [8]) | No. of mice cured (Plasmodium berghei [9]) | No. of mice cured (Plasmodium berghei [10])
1 | C[C@@H]1CC[C@H]2[C@@H](C)CO[C@@H]3OC4(C)CC[C@@H]1[C@]32O4 (single isomer, unassigned) | 250 (≈ 991 nM) | 250 (≈ 991 nM) |  |  |  |  |  |  |  | 
2 | C[C@@H]1CC[C@H]2[C@@H](C)C(O)O[C@@H]3OC4(C)CC[C@@H]1[C@]32OO4 (single isomer, unassigned) | 0.11 (≈ 0.387 nM) | 0.04 (≈ 0.141 nM) |  |  |  |  |  |  |  | 
3 | C[C@@H]1CC[C@H]2[C@@H](C)CO[C@@H]3OC4(C)CC[C@@H]1[C@]32OO4 (single isomer, unassigned) [DEOXOARTEMISININ] | 0.58 (≈ 2.16 nM) | 0.15 (≈ 0.559 nM) | 0 | 5 | 0 | 0 | 2 | 0 |  | 
4 | C[C@@H]1CC[C@H]2[C@@H](C)C(=O)O[C@@H]3O[C@@]4(C)CC[C@@H]1[C@]32OO4 [ARTEMISININ] | 2.33 (≈ 8.25 nM) | 1.21 (≈ 4.29 nM) | 0 | 5 | 0 | 0 |  |  | 0 | 0
5 | CCO[C@H]1O[C@@H]2O[C@@]3(C)CC[C@H]4[C@H](C)CC[C@@H]([C@H]1C)[C@@]24OO3 [ARTEMOTIL] | 0.87 (≈ 2.78 nM) | 0.16 (≈ 0.512 nM) |  |  |  |  |  |  |  | 

From ChEMBL document CHEMBL1125082, “Synthesis and antimalarial activity of (+)-deoxoartemisinin” (J Med Chem, 1990)
